Measured values taken from ChEMBL document CHEMBL5352420, “Enantioselective synthesis of 4-amino-3,4-dihydrocoumarins and their non-cyclic hydroxyester precursors: Biological evaluation for the treatment of glioblastoma multiforme” (Eur J Med Chem, 2022).
Calls of active or inactive are those of the source. The calls are words filed in the database; no cut-off is given here.

What was measured:
[1] = Cytotoxicity against mouse N13 cells assessed as cell viability at 0.36 uM incubated for 24 hrs by MTT assay relative to control; format: functional; settings: read-out: Activity
Summary of the method: (§1)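 MTT assay (mitochondrial activity). Cells grown at 37 °C, humidified 5% CO2: N13 in RPMI, F98 in DMEM.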

[2] = Cytotoxicity against mouse N13 cells assessed as cell growth inhibition incubated for 24 hrs by MTT assay; format: functional, cell-based; settings: N13, 24 h; summary of the method: as §1
F98 [3] = assay: Cytotoxicity against rat F98 cells assessed as cell viability at 0.36 uM incubated for 24 hrs by MTT assay relative to control; format: functional; settings: read-out: Activity; summary of the method: as §1
[4] = Cytotoxicity against mouse N13 cells assessed as cell viability at 0.34 uM incubated for 24 hrs by MTT assay relative to control; format: functional; settings: read-out: Activity; summary of the method: as §1
F98 [5] = assay: Cytotoxicity against rat F98 cells assessed as cell viability at 0.34 uM incubated for 24 hrs by MTT assay relative to control; format: functional; settings: read-out: Activity; summary of the method: as §1
F98 [6] = assay: Cytotoxicity against rat F98 cells assessed as cell growth inhibition incubated for 24 hrs by MTT assay; format: functional, cell-based; settings: F98, 24 h; summary of the method: as §1
[7] = Cytotoxicity against mouse N13 cells assessed as cell viability at 0.5 uM incubated for 24 hrs by MTT assay relative to control; format: functional; settings: read-out: Activity; summary of the method: as §1
F98 [8] = assay: Cytotoxicity against rat F98 cells assessed as cell viability at 0.5 uM incubated for 24 hrs by MTT assay relative to control; format: functional; settings: read-out: Activity; summary of the method: as §1
[9] = Cytotoxicity against mouse N13 cells assessed as cell viability at 0.28 uM incubated for 24 hrs by MTT assay relative to control; format: functional; settings: read-out: Activity; summary of the method: as §1
F98 [10] = assay: Cytotoxicity against rat F98 cells assessed as cell viability at 0.28 uM incubated for 24 hrs by MTT assay relative to control; format: functional; settings: read-out: Activity; summary of the method: as §1
[11] = Cytotoxicity against mouse N13 cells assessed as cell viability at 0.4 uM incubated for 24 hrs by MTT assay relative to control; format: functional; settings: read-out: Activity; summary of the method: as §1
F98 [12] = assay: Cytotoxicity against rat F98 cells assessed as cell viability at 0.4 uM incubated for 24 hrs by MTT assay relative to control; format: functional; settings: read-out: Activity; summary of the method: as §1
F98 [13] = assay: Cytotoxicity in rat F98 cells co-cultured with CM-Dil-labeled mouse N13 cells assessed as decrease in number of rat F98 cells measured after 24 hrs by bright-field microscopy; format: functional, cell-based; settings: dose <= 100.0 µg/ml
Summary of the method: (§2)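 Co-culture. N13 cells pre-labelled with the red membrane dye CM-DiI, then seeded together with F98 cells. Cells exposed to 0, 10 or 100 µg/mL for 24 h. Brightfield and fluorescence images taken on a high-content imager. Cell types separated by automatic segmentation on morphology (N13 rounded, F98 elongated) plus label. Cell counts and percentages of each type reported.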

N13 [14] = assay: Cytotoxicity in CM-Dil-labeled mouse N13 cells co-cultured with rat F98 cells assessed as increase in number of mouse N13 cells upto 100 ug/ml measured after 24 hrs by bright-field microscopy; format: functional, cell-based; settings: dose <= 100.0 µg/ml; summary of the method: as §2
N13 [15] = assay: Induction of apoptosis in mouse N13 cells assessed as accumulation at sub G0/G1 phase at 100 ug/ml incubated for 24 hrs by flow cytometry; format: functional, cell-based; settings: dose 100.0 µg/ml
Summary of the method: (§3)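 N13 or F98 cells exposed to 100 µg/mL for 24 h, untreated cells as controls. DNA content measured by flow cytometry. The fraction in the sub-G0/1 region taken as apoptotic cells.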

F98 [16] = assay: Induction of apoptosis in rat F98 cells assessed as accumulation at sub G0/G1 phase at 100 ug/ml incubated for 24 hrs by flow cytometry relative to control; format: functional; settings: dose 100 µg/ml; summary of the method: as §3
[17] = Toxicity in rat assessed as brain injury administered locally in caudate nucleus of brain measured after 30 days by MRI analysis; format: tissue-based; settings: in vivo, other, 720 h, route it, time 30 day
Summary of the method: (§4)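 Non-tumor-bearing rats given a local injection into the caudate nucleus; PBS injected at the same site as control. Brain injury checked by in vivo MRI up to 30 days. Animals watched for external signs of pain or suffering. Survival monitored for 30 days.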

[18] = Toxicity in rat assessed as signs of pain administered locally in caudate nucleus of brain measured after 30 days; format: tissue-based; settings: in vivo, other, 720 h, route it, time 30 day; summary of the method: as §4
[19] = Toxicity in rat assessed as signs of suffering administered locally in caudate nucleus of brain measured after 30 days; format: tissue-based; settings: in vivo, other, 720 h, route it, time 30 day; summary of the method: as §4
[20] = Toxicity in rat assessed as survival rate administered locally in caudate nucleus of brain measured after 30 days relative to control; format: tissue-based; settings: in vivo, route it, time 30 day
Summary of the method: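 Non-tumor-bearing rats received compound by local injection into the caudate nucleus, with PBS injected into the same region as control. Brains were imaged by in vivo MRI (9.4 T) before and 30 days after injection. Animals were watched for signs of pain, and survival over 30 days was plotted as Kaplan-Meier.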

F98 [21] = assay: Antitumor activity against rat F98 cells xenografted in Fisher rat assessed as necrotic/apoptotic tumor cells at 5 mg/kg, IT measured after 2 days by MRI analysis; format: functional, organism-based; settings: time 2.0 day
F98 [22] = assay: Antitumor activity against rat F98 cells xenografted in Fisher rat assessed as average tumor volume at 5 mg/kg, IT measured after 2 days by MRI analysis (reference value: 845 mm^3); format: functional; settings: time 2 day
[23] = Toxicity in Fisher rat xenografted with rat F98 cells assessed as animal survival at 5 mg/kg, IT measured for 5 days; format: organism-based; settings: in vivo, other, 120 h, time 5 day
Summary of the method: (§5)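 F98 glioma cells implanted in rats per an earlier protocol. Tumor volume followed by T₂-weighted MRI (9.4 T, turbo-RARE, TE 33 ms, TR 2500 ms) on days 3, 5, 8, 10, 12 and 15. On day 10 (mean tumor about 325 mm³), compound in PBS was given intratumorally at 5 mg/kg; PBS alone was the control. Survival was plotted as Kaplan-Meier.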

F98 [24] = assay: Antitumor activity against rat F98 cells xenografted in Fisher rat assessed as average tumor volume at 5 mg/kg, IT measured after 5 days by MRI analysis; format: functional; settings: time 5 day
[25] = Toxicity in Fisher rat xenografted with rat F98 cells assessed as animal survival at 5 mg/kg, IT measured for 16 days; format: organism-based; settings: in vivo, other, 384 h, time 16 day; summary of the method: as §5
[26] = Cytotoxicity against mouse N13 cells assessed as cell viability at 0.31 uM incubated for 24 hrs by MTT assay relative to control; format: functional; settings: read-out: Activity; summary of the method: as §1
F98 [27] = assay: Cytotoxicity against rat F98 cells assessed as cell viability at 0.31 uM incubated for 24 hrs by MTT assay relative to control; format: functional; settings: read-out: Activity; summary of the method: as §1

## CCOC(=O)C[C@H](N)c1cc(OC)ccc1O
[1]
  viability at 0.36 µM: 70%
[2]
  IC50: 40 µM
F98 [3]
  viability at 0.36 µM: 5%

## CCOC(=O)C[C@H](N)c1cc([N+](=O)[O-])ccc1O
[4]
  viability at 0.34 µM: 30%
[2]
  IC50: 660 µM
F98 [5]
  viability at 0.34 µM: 20%
F98 [6]
  IC50: 1140 µM

## N[C@H]1CC(=O)Oc2ccccc21
[7]
  viability at 0.5 µM: 15%
[2]
  IC50: 1570 µM
F98 [8]
  viability at 0.5 µM: 55%
F98 [6]
  IC50: 480 µM

## CCOC(=O)C[C@H](N)c1ccc(OC)cc1O
[1]
  viability at 0.36 µM: 55%
[2]
  IC50: 340 µM
F98 [3]
  viability at 0.36 µM: 45%
F98 [6]
  IC50: 470 µM

## CCOC(=O)C[C@H](N)c1cc(Br)cc(OC)c1O
[9]
  viability at 0.28 µM: 60%
[2]
  IC50: 220 µM
F98 [10]
  viability at 0.28 µM: 60%
F98 [6]
  IC50: 170 µM

## CCOC(=O)C[C@H](N)c1ccccc1O.Cl
[11]
  viability at 0.4 µM: 0%
F98 [12]
  viability at 0.4 µM: 60%
F98 [6]
  IC50: 140 µM
F98 [13]
  Activity: Dose-Dependent Effect
N13 [14]
  Activity: Active
N13 [15]
  Activity: inactive
F98 [16]
  Activity: 42%
[17]
  Activity: Non-Toxic
[18]
  Activity: Non-Toxic
[19]
  Activity: Non-Toxic
[20]
  survival at 720 h: 100%
F98 [21]
  Activity: Active
F98 [22]
  Activity: 370 mm3
[23]
  Activity: Non-Toxic
F98 [24]
  Activity: 815 mm3
[25]
  Activity: Non-Toxic

## CCOC(=O)C[C@@H](N)c1ccccc1O
[11]
  viability at 0.4 µM: 40%
[2]
  IC50: 450 µM
F98 [12]
  viability at 0.4 µM: 35%
F98 [6]
  IC50: 780 µM

## CCOC(=O)C[C@H](N)c1cc(Br)ccc1O
[26]
  viability at 0.31 µM: 40%
[2]
  IC50: 500 µM
F98 [27]
  viability at 0.31 µM: 60%
F98 [6]
  IC50: 210 µM
